Key:
[1] = biological target: T1, Cathepsin K (Homo sapiens, UniProt P43235); assay: Inhibition of cathepsin K
T1 sequence (P43235 whole entry): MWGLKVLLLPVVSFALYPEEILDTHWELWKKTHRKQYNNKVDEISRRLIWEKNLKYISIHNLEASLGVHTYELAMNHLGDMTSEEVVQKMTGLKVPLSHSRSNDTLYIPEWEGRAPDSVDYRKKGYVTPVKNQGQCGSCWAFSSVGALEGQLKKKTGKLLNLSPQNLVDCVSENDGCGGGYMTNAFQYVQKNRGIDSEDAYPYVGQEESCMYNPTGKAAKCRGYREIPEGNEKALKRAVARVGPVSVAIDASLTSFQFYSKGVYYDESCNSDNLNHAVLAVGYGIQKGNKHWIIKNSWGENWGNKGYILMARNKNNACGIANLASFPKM
Outline: (§1)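 Cathepsins B (2 nM), K (10 nM) or L (0.03 nM) in pH 6.1 phosphate/NaCl/DTT/EDTA/Tween-20 buffer. Preincubated 5 min at 37 °C with five inhibitor levels (10-90% inhibition), in duplicate. Cbz-Phe-Arg-AMC added at 5 and 2.5 µM (B, K) or 0.6 and 0.3 µM (L). AMC read at ex 355/em 450 nm for 5 min. Ki by Dixon plot.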

[2] = biological target: Procathepsin L (Homo sapiens, UniProt P07711); assay: Inhibition of cathepsin L; outline: as §1
Procathepsin L, sequence (P07711 whole entry): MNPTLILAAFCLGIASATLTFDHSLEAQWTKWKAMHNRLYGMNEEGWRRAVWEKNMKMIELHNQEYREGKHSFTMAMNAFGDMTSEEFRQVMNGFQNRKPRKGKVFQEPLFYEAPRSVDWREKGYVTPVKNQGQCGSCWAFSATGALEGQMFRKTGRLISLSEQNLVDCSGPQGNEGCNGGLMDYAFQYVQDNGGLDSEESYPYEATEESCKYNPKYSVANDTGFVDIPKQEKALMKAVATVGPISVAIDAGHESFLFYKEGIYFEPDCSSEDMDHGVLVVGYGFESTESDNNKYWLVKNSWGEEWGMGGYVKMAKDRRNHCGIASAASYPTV

[3] = biological target: Cathepsin S (Homo sapiens, UniProt P25774); assay: Inhibition of cathepsin S
Cathepsin S, sequence (P25774 whole entry): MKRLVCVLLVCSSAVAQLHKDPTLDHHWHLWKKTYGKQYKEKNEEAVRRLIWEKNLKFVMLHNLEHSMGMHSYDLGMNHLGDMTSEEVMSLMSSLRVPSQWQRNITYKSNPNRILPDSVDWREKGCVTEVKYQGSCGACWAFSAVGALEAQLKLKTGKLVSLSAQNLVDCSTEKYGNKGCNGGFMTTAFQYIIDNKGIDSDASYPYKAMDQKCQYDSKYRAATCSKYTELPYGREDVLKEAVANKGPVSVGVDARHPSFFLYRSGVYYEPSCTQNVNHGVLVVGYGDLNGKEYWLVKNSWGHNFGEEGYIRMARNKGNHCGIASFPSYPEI
Outline: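 Cathepsin S at 0.6 nM in pH 6.1 100 mM sodium phosphate with 100 mM NaCl, 1 mM DTT, 1 mM EDTA and 0.001% Tween-20. Enzyme preincubated 5 min at 37 °C with five inhibitor concentrations (10-90% inhibition), in duplicate. Cbz-Leu-Arg-AMC added at 5 and 2.5 µM, then AMC read (ex 355/em 450 nm) over 5 min. Ki by Dixon method.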

[4] = biological target: Cathepsin B (Homo sapiens, UniProt P07858); assay: Inhibition of cathepsin B; outline: as §1

| Structure (SMILES) | IC50 [1] | Ki [1] | IC50 [2] | Ki [2] | Ki [3] | IC50 [4] | Ki [4] |
| --- | --- | --- | --- | --- | --- | --- | --- |
| CCCC[C@@H](C#N)n1cc([C@@](C)(NC(=O)c2ccsc2)C2CCC(C)CC2)nn1 (stereo not given in full) | > 15 µM | > 15000 nM | > 15 µM | > 15 µM | 15 nM |  |  |
| CCCC[C@@H](C#N)n1cc([C@@](C)(NC(=O)c2ccsc2)C(C)C)nn1 |  | 430 nM | > 10 µM | > 10 µM | 420 nM | > 10 µM | > 10 µM |
| CCCC[C@@H](C#N)n1cc([C@@](C)(NC(=O)c2ccccc2)C2CCCCC2)nn1 | > 10 µM | > 10000 nM | > 10 µM | > 10 µM | 200 nM | > 10 µM | > 10 µM |
| CCCC[C@@H](C#N)n1cc([C@@](C)(NC(=O)c2ccccc2)C(C)C)nn1 |  | 880 nM | > 10 µM | > 10 µM | 1200 nM | > 10 µM | > 10 µM |
| CCCC[C@@H](C#N)n1cc([C@@](C)(NC(=O)c2ccsc2)C2CCCCC2)nn1 |  | 1700 nM | > 10 µM | > 10 µM | 18 nM | > 10 µM | > 10 µM |

From ChEMBL document CHEMBL1137397, “Identification of selective, nonpeptidic nitrile inhibitors of cathepsin s using the substrate activity screening method” (J Med Chem, 2006)
